ChEMBL document CHEMBL1817571, “Design and synthesis of new prostaglandin D₂ receptor antagonists” (Bioorg Med Chem, 2011)

Columns and labels:
[1] = target: Prostaglandin E2 receptor EP2 subtype (Mus musculus, UniProt Q62053); experiment: Displacement of [3H]PGE2 from mouse prostaglandin EP2 receptor expressed in CHO cells after 60 mins by liquid scintillation counting; type: cell-based
How it was run: (§1)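 Membranes came from CHO cells stably expressing mEP1, EP2, EP3 or EP4. They were incubated with 2.5 nM [3H]PGE2 and graded test concentrations in 10 mM KH2PO4–KOH (1 mM EDTA, 10 mM MgCl2, 100 mM NaCl, pH 6.0) at room temperature, 20 min for EP1 and 60 min for EP2–4. Reactions were filtered on GF/B, washed with ice-cold buffer, and counted by scintillation. IC50 came by regression, with Ki via Cheng–Prusoff.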

[2] = target: T1, Prostaglandin E2 receptor EP3 subtype (Mus musculus, UniProt P30557); experiment: Displacement of [3H]PGE2 from mouse prostaglandin EP3alpha receptor expressed in CHO cells after 60 mins by liquid scintillation counting; type: cell-based; how it was run: as §1
T1 sequence (P30557 whole entry): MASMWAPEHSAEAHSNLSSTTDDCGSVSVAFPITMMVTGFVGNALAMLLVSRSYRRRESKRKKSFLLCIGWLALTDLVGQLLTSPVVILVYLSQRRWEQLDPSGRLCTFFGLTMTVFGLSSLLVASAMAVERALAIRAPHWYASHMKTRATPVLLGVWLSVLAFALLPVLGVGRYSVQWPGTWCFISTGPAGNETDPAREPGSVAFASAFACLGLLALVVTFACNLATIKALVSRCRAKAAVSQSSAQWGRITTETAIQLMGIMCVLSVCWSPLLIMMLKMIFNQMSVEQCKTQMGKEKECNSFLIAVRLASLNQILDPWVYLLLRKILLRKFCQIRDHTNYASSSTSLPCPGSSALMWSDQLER

[3] = target: Prostaglandin E2 receptor EP4 subtype (Mus musculus, UniProt P32240); experiment: Displacement of [3H]PGE2 from mouse prostaglandin EP4 receptor expressed in CHO cells after 60 mins by liquid scintillation counting; type: cell-based; how it was run: as §1
Sequence of Prostaglandin E2 receptor EP4 subtype (P32240 whole entry): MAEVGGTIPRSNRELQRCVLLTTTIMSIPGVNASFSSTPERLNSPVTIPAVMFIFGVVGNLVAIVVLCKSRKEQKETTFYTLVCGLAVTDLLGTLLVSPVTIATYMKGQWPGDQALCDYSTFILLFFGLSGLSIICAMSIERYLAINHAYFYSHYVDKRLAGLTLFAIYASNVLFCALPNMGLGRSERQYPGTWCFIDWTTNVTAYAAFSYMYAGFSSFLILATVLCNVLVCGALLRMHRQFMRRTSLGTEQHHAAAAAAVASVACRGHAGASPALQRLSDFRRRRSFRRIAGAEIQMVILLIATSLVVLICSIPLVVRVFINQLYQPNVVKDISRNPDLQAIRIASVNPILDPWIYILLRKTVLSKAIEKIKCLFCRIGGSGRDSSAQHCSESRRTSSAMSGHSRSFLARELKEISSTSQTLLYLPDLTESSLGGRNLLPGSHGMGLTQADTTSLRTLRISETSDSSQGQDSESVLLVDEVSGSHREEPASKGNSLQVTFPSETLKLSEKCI

[4] = target: T2, Prostaglandin D2 receptor (Mus musculus, UniProt P70263); experiment: Displacement of [3H]PGD2 from mouse prostanoid DP receptor expressed in CHO cells after 20 mins by liquid scintillation counting
T2 sequence (P70263 whole entry): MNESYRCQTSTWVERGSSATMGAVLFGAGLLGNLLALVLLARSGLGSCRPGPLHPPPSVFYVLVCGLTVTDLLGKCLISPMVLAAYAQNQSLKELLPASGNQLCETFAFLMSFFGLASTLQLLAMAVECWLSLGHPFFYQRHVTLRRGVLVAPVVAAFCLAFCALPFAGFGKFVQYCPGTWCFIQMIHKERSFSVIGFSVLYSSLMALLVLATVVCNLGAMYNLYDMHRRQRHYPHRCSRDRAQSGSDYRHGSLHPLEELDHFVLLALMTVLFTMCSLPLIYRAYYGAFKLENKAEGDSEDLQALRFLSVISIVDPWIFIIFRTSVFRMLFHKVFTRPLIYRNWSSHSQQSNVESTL

[5] = target: T3, Prostaglandin E2 receptor EP1 subtype (Mus musculus, UniProt P35375); experiment: Displacement of [3H]PGE2 from mouse prostaglandin EP1 receptor expressed in CHO cells after 20 mins by liquid scintillation counting
T3 sequence (P35375 whole entry): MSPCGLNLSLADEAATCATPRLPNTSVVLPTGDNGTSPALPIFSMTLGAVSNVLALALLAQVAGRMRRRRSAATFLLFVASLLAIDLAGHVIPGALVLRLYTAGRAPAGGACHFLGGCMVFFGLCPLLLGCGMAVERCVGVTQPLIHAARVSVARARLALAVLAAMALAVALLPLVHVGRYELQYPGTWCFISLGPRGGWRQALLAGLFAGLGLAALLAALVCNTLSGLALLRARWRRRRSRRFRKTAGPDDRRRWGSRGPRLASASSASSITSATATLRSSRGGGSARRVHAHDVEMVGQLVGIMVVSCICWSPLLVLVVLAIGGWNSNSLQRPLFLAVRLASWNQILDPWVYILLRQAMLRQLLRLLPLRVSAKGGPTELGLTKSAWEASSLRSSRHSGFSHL

[6] = target: Prostacyclin receptor (Homo sapiens, UniProt P43119); experiment: Displacement of [3H]Iloprost from human prostanoid IP receptor expressed in CHO cells after 30 mins by liquid scintillation counting
Sequence of Prostacyclin receptor (P43119 whole entry): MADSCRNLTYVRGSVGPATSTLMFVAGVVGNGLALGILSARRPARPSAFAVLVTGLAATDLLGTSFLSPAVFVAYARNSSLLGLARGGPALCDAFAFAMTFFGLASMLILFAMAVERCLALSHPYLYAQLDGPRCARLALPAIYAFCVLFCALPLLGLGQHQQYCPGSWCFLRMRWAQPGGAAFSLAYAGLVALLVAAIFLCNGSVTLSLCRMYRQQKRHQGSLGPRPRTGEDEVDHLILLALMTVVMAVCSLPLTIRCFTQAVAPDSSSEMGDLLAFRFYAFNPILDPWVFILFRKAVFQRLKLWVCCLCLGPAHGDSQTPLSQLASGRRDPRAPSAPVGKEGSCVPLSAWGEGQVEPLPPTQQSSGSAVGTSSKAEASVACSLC

[7] = target: T2, Prostaglandin D2 receptor; experiment: Antagonist activity at mouse prostanoid DP receptor expressed in CHO cells assessed as inhibition of PGD2-induced intracellular cAMP production; type: functional, cell-based
How it was run: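 CHO-mDP cells were seeded at 1×10^5 cells/well and grown 2 days. They were preincubated about 10 min at 37 °C in MEM with 2 µM diclofenac, then about 10 min in MEM with 0.1% BSA, 1 mM IBMX and 2 µM diclofenac. Test compounds at various concentrations plus 10 nM PGD2 were then added for 10 min at 37 °C. Reactions were stopped with 10% TCA, extracted with tri-n-octylamine/chloroform, and cAMP was measured by EIA.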

[8] = target: Prostaglandin F2-alpha receptor (Mus musculus, UniProt P43117); experiment: Displacement of [3H]PGF2alpha from mouse prostanoid FP receptor expressed in CHO cells after 60 mins by liquid scintillation counting; type: cell-based
Sequence of Prostaglandin F2-alpha receptor (P43117 whole entry): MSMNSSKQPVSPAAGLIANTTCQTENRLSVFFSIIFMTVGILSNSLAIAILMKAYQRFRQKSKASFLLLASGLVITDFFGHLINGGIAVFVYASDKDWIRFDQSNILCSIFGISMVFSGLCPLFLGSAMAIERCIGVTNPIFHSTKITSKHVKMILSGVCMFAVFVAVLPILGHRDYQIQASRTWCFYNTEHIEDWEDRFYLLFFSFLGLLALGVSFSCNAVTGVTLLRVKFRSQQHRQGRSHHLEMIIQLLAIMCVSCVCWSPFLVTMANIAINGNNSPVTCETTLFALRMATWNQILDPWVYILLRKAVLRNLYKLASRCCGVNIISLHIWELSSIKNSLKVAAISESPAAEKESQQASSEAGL
How it was run: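 CHO-mFP membranes were incubated with 2.5 nM [3H]PGF2α and varied test concentrations in 10 mM KH2PO4–KOH, 1 mM EDTA, 10 mM MgCl2, 100 mM NaCl, pH 6.0, for 60 min at room temperature. Samples were then filtered on GF/B, washed with ice-cold phosphate/NaCl buffer, and counted by scintillation. IC50 came from the regression curve, and Ki = IC50/(1+[L]/Kd).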

[9] = target: T4, Thromboxane A2 receptor (Homo sapiens, UniProt P21731); experiment: Displacement of [3H]-SQ29548 from human prostanoid TP receptor expressed in CHO cells after 30 mins by liquid scintillation counting
T4 sequence (P21731 whole entry): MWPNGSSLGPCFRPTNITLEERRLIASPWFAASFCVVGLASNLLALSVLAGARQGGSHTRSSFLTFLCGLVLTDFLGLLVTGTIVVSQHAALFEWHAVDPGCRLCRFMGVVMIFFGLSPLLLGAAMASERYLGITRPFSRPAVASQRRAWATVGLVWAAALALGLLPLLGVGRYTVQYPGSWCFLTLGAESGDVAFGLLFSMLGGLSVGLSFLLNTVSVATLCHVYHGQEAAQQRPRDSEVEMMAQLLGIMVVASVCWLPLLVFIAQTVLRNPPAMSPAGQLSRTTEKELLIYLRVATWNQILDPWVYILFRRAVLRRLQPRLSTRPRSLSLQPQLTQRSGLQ

[10] = AUC (infinity) in rat at 1 mg/kg, iv; type: ADME, organism-based; set-up: time infinity, dose 1 mg/kg, route intravenous; settings: plasma
How it was run: (§2)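 Fasted male rats (n = 3) received 1 mg/kg iv or 10 mg/kg po. Jugular vein blood was drawn with a heparinized syringe at pre-dose and 2 (iv only), 5, 15 and 30 min, and 1, 2, 4, 6 and 8 h. Plasma was obtained by centrifugation at 4 °C and stored at −80 °C. AUC, Cmax, T1/2, Vss and CL came from the plasma concentration–time course. BA was derived from dose-normalized AUCpo/AUCiv.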

[11] = AUC (infinity) in rat at 10 mg/kg, po; type: ADME, organism-based; set-up: time infinity, dose 10 mg/kg, route oral; settings: plasma; how it was run: as §2
[12] = Total clearance in rat at 1 mg/kg, iv; type: ADME, organism-based; set-up: dose 1 mg/kg, route intravenous; settings: in vivo; how it was run: as §2
[13] = Cmax in rat at 10 mg/kg, po; type: ADME, organism-based; set-up: dose 10 mg/kg, route oral; settings: in vivo; how it was run: as §2
[14] = Half life in rat at 1 mg/kg, iv; type: ADME, organism-based; set-up: dose 1 mg/kg, route intravenous; settings: in vivo; how it was run: as §2
[15] = Half life in rat at 10 mg/kg, po; type: ADME, organism-based; set-up: dose 10 mg/kg, route oral; settings: in vivo; how it was run: as §2
[16] = Volume of distribution at steady state in rat at 1 mg/kg, iv; type: ADME, organism-based; set-up: dose 1 mg/kg, route intravenous; settings: in vivo, read-out: Vdss; how it was run: as §2
[17] = Oral bioavailability in rat at 10 mg/kg; type: ADME, organism-based; settings: in vivo; how it was run: as §2

Sequence of Prostaglandin E2 receptor EP2 subtype (Q62053 whole entry): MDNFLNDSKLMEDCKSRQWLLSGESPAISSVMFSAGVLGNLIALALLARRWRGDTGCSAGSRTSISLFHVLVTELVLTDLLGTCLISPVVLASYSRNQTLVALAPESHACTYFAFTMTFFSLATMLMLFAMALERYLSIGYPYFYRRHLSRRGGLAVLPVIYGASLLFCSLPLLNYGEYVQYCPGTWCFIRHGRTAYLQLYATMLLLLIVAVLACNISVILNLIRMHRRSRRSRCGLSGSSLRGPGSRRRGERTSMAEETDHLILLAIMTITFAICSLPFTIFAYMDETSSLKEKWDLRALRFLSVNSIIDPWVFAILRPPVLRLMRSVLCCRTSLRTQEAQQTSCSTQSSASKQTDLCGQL

Row | SMILES | Ki [2] [nM] | Ki [3] [nM] | Ki [4] [nM] | Ki [5] [nM] | Ki [6] [nM] | IC50 [7] [nM] | also measured
1 | CN1C[C@@H](COc2ccc(S(=O)(=O)Nc3cccc(CC(=O)O)c3)cc2)Oc2ccccc21 | 210 | 140 | 430 | 2700 | 4600 |  | Ki [1]: 2300 nM
2 | CN1C[C@@H](COc2ccc(NC(=O)c3cccc(CC(=O)O)c3)cc2)Oc2ccccc21 | > 10000 | > 10000 | 5300 | > 10000 | > 10000 |  | Ki [1]: 3500 nM
3 | CN1C[C@@H](COc2ccc(C(=O)N(C)c3cccc(CC(=O)O)c3)cc2)Oc2ccccc21 | 1700 | > 10000 | 760 | > 10000 | > 10000 |  | Ki [1]: 5300 nM
4 | CCN(C(=O)c1ccc(OC[C@@H]2CN(C)c3ccccc3O2)cc1)c1cccc(CC(=O)O)c1 | 700 | > 10000 | 770 | 1300 | 2900 |  | Ki [1]: > 10000 nM
5 | Cc1cc(OC[C@@H]2CN(C)c3ccccc3O2)ccc1C(=O)Nc1cccc(CC(=O)O)c1 | > 10000 | > 10000 | 18 | > 10000 | 3600 | 3.3 | Ki [8]: > 10000 nM; Ki [9]: > 10000 nM
6 | CN1C[C@@H](COc2ccc(C(=O)Nc3cccc(CC(=O)O)c3)c(Cl)c2)Oc2ccccc21 |  |  | 16 |  |  | 20 | 
7 | Cc1cc(OC[C@@H]2CN(C)c3ccccc3O2)ccc1C(=O)Nc1cccc(CC(=O)O)c1C |  |  | 59 |  |  | 28 | 
8 | Cc1cc(CC(=O)O)cc(NC(=O)c2ccc(OC[C@@H]3CN(C)c4ccccc4O3)cc2C)c1 | > 10000 | 670 | 8.4 | > 10000 | 3500 | 3.4 | Ki [1]: 62 nM; Ki [8]: > 10000 nM; Ki [9]: > 10000 nM
9 | Cc1ccc(NC(=O)c2ccc(OC[C@@H]3CN(C)c4ccccc4O3)cc2C)cc1CC(=O)O |  |  | 11 |  |  | 6.1 | 
10 | Cc1cc(OC[C@@H]2CN(C)c3ccccc3O2)ccc1C(=O)Nc1cc(CC(=O)O)ccc1Cl |  |  | 7.7 |  |  |  | 
11 | Cc1cc(OC[C@@H]2CN(C)c3ccccc3O2)ccc1C(=O)Nc1cc(CC(=O)O)ccc1F |  |  | 19 |  |  | 1.8 | 
12 | Cc1cc(OC[C@@H]2CN(C)c3ccccc3O2)ccc1C(=O)Nc1cc(F)cc(CC(=O)O)c1 |  |  | 7.4 |  |  | 5.6 | 
13 | Cc1cc(OC[C@@H]2CN(C)c3ccccc3O2)ccc1C(=O)Nc1ccc(F)c(CC(=O)O)c1 |  |  | 15 |  |  | 1.2 | 
14 | COc1ccc(NC(=O)c2ccc(OC[C@@H]3CN(C)c4ccccc4O3)cc2C)cc1CC(=O)O |  |  | 24 |  |  | 20 | 
15 | Cc1ccc(CC(=O)O)cc1NC(=O)c1ccc(OC[C@@H]2CN(C)c3ccccc3O2)cc1Cl |  |  | 26 |  |  | 6 | 
16 | Cc1cc(CC(=O)O)cc(NC(=O)c2ccc(OC[C@@H]3CN(C)c4ccccc4O3)cc2Cl)c1 |  |  | 12 |  |  | 5.4 | 
17 | Cc1ccc(NC(=O)c2ccc(OC[C@@H]3CN(C)c4ccccc4O3)cc2Cl)cc1CC(=O)O |  |  | 17 |  |  | 3.9 | 
18 | CN1C[C@@H](COc2ccc(C(=O)Nc3cc(CC(=O)O)ccc3Cl)c(Cl)c2)Oc2ccccc21 | > 10000 | > 10000 | 13 | 6600 | 1600 | 4.3 | Ki [1]: 44 nM; Ki [8]: > 10000 nM; Ki [9]: > 10000 nM
19 | CN1C[C@@H](COc2ccc(C(=O)Nc3ccc(F)c(CC(=O)O)c3)c(Cl)c2)Oc2ccccc21 |  |  | 25 |  |  | 50 | 
20 | COc1ccc(NC(=O)c2ccc(OC[C@@H]3CN(C)c4ccccc4O3)cc2Cl)cc1CC(=O)O |  |  | 36 |  |  | 41 | 
21 | Cc1cc2c(CC(=O)O)cccc2n1C(=O)c1ccc(OC[C@@H]2CN(C)c3ccccc3O2)cc1 |  |  |  |  |  |  | AUC(0-inf) [10]: 7200 ng·h/mL; AUC(0-inf) [11]: 24300 ng·h/mL; clearance [12]: 2.4 mL/min/kg; Cmax [13]: 3500 ng/mL; half-life [14]: 9.8 h; half-life [15]: 5.4 h; Vd [16]: 1.8 L/kg; bioavailability [17]: 34%
